Source: the M2OR odorant receptor database
Substitutions are numbered along the chain they refer to.

What was measured:
Details in all cases: stereoisomer not certain
[1] = target: T1, OR51A4 (Homo sapiens) (UniProt Q8NGJ6)
T1 sequence (whole entry): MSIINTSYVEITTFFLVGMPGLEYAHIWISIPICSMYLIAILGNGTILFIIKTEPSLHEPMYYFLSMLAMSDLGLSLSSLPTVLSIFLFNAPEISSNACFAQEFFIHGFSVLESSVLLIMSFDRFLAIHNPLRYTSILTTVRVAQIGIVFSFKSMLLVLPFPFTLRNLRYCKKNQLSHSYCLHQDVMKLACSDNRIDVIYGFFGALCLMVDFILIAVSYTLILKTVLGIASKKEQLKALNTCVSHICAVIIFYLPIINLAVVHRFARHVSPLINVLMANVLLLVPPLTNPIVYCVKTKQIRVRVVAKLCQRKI
Outline: (§1)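 Each receptor–molecule pair is labelled responsive or non-responsive (inactive) according to whether the original authors judged the measured signal statistically different from baseline. The data were taken from the main text and supplementary material of published papers and checked for typos and inconsistencies. Assay methods differed by source, with transient luciferase assays in mammalian cell lines being common.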

[2] = target: T2, OR4S2 (Homo sapiens) (UniProt Q8NH73)
T2 sequence (whole entry): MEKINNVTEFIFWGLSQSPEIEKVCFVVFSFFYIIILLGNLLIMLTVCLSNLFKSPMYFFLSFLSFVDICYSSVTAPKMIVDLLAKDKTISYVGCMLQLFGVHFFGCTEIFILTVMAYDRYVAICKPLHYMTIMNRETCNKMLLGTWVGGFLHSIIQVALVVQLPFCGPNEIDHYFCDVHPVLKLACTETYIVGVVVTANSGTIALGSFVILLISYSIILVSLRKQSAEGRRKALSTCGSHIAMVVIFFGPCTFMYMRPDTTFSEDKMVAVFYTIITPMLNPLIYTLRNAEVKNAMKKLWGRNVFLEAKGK
Outline: as §1

[3] = target: T3, OR4X1 (Homo sapiens) (UniProt Q8NH49)
T3 sequence (whole entry): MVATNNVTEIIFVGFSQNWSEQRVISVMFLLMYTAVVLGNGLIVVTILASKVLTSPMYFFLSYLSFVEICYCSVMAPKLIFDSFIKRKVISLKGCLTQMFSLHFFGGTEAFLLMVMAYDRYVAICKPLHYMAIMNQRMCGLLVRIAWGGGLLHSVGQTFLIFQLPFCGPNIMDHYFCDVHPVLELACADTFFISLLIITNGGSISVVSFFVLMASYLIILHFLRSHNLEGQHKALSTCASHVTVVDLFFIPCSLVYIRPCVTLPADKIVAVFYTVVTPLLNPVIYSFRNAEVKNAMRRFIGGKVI
Outline: as §1

[4] = target: T4, OR4X2 (Homo sapiens) (UniProt Q8NGF9)
T4 sequence (whole entry): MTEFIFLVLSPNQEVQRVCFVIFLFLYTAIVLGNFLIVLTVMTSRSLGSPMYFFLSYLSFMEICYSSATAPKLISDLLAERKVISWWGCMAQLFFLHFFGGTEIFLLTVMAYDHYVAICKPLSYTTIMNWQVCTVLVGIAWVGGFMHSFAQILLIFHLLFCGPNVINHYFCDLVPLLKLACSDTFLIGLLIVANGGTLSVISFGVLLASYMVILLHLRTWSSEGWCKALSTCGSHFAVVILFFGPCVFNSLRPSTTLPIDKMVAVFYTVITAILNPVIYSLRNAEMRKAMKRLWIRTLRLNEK
Outline: as §1

[5] = target: T5, OR51A2 (Homo sapiens) (UniProt Q8NGJ7)
T5 sequence (whole entry): T1 sequence (whole entry) with E59G, I94T, N97S, N167S, L227P, Q235E, R267G, T288M, N289K, R311W
Outline: as §1

[6] = target: T6, OR51A7 (Homo sapiens) (UniProt Q8NH64)
T6 sequence (whole entry): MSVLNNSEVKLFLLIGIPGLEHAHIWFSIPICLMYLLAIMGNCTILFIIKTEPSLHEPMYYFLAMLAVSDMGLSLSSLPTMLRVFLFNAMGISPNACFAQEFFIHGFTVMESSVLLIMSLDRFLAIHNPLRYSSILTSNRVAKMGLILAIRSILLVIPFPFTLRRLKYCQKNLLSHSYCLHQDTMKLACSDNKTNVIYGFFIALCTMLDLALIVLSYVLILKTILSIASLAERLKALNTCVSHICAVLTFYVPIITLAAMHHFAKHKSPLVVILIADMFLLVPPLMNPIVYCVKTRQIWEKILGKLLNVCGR
Outline: as §1

[7] = target: T7, OR51B2 (Homo sapiens) (UniProt Q9Y5P1)
T7 sequence (whole entry): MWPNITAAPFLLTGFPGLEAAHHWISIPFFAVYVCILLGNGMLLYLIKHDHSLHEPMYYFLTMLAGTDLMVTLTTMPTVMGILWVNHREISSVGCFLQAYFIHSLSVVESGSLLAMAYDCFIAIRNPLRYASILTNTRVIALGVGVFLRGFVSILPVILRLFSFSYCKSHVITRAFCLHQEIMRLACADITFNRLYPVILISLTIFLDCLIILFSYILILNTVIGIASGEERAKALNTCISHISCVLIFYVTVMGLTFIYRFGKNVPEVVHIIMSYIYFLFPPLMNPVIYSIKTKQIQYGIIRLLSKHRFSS
Outline: as §1

[8] = target: T8, OR51B4 (Homo sapiens) (UniProt Q9Y5P0)
T8 sequence (whole entry): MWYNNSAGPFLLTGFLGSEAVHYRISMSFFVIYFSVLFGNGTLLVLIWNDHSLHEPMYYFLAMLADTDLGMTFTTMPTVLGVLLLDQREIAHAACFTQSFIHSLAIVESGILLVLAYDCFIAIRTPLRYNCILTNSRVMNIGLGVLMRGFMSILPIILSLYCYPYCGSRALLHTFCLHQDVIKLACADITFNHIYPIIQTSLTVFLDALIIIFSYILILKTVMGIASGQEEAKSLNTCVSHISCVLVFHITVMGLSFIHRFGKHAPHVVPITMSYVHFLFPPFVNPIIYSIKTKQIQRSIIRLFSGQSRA
Outline: as §1

[9] = target: T9, OR51B5 (Homo sapiens) (UniProt Q9H339)
T9 sequence (whole entry): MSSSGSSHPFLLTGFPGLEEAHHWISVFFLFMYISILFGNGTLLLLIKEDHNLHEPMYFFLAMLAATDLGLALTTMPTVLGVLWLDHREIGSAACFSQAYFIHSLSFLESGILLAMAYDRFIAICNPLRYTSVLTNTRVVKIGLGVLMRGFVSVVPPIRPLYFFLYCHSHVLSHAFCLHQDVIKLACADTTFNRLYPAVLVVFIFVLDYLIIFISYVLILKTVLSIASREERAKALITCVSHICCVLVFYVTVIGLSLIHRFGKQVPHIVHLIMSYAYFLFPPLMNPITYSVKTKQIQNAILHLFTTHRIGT
Outline: as §1

[10] = target: T10, OR51B6 (Homo sapiens) (UniProt Q9H340)
T10 sequence (whole entry): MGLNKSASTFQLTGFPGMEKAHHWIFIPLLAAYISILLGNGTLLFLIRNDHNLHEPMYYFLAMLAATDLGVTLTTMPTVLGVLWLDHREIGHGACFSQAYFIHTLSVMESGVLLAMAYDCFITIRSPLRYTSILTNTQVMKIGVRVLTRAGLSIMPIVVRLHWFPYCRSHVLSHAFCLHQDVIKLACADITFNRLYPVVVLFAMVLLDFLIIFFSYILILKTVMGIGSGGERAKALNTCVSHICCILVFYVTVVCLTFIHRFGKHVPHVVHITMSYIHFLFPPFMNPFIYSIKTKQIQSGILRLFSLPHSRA
Outline: as §1

Measured: odorant receptor agonist call;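 also: active if original authors judged signal statistically different from baseline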

CCCCCCCCC(=O)O
inactive: [1]

CC1=NC(C)C(C)S1 (stereo unspecified)
inactive: all assays above

CCC1OC(=O)C(O)=C1C (stereo unspecified)
inactive: all assays above

CCCO
inactive: [9]

CCCCCC(=O)C(C)C(C)=O (stereo unspecified)
inactive: all assays above

CCCCC(S)C(C)CO (stereo unspecified)
inactive: all assays above

CCCCCCCCCCCC(=O)O
active: [9]

CC1=C(O)C(=O)C(C)O1 (stereo unspecified)
inactive: all assays above

Cc1cnc(C)c(C)n1
inactive: all assays above

CC1CCCCCCCCCCCCC(=O)C1 (stereo unspecified)
inactive: all assays above

CCCCCC1CCCC(=O)O1 (stereo unspecified)
not listed: [2] | [3] | [4]
inactive: all other assays above

CC(CO)CS (stereo unspecified)
inactive: all assays above

CCC(C)CO (stereo unspecified)
inactive: [9]
